sdo1 growth = sdo1-depleted yeast growth rescue. S. cerevisiae sdo1-depleted JHY4D growth rescue, OD600 30 h; hits give high values; pdr5 snq2 efflux-pump mutant strain. z-score at 10 µM. 0.21% of 140,000 active. AID 817;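 active means z-score above 3 at both the 24 hr and the 30 hr optical density reads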;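 further: z-score against mean and SD of all compound wells on the same plate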
Autophagy HCS = autophagy modulation, high-content screen; MEF GFP-LC3 puncta imaging; test concentration mostly 10 µM; calls only at 10 µM (by protocol); 0.98% of 190,000 active; AID 463193;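 active means percentage of spot-positive cells more than 3 SD above its plate mean, without a fluorescence outlier flag or 80% toxicity; inconclusive means no clear call, values can overlap the other calls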;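 further: spot-positive cell cutoff set from DMSO-treated cells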
bCat KO growth = beta-catenin-lacking colon tumor cell growth suppression; HCT116 beta-catenin knockout viability, CellTiter-Glo, 60 h; hits give low values; viability, % at 10 µM; 1.5% of 140,000 active; AID 818;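 active means viability at or under a set limit, the compound median less 4 SD, cut at about 6% in these data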;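 further: 0% = Hyamine 1622 control at 20 µM and 100% = untreated cell control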
PTEN del growth = PTEN-deleted cell growth suppression; HCT116 PTEN-null viability, CellTiter-Glo, 60 h; hits give low values; viability, % at 10 µM; 1.2% of 140,000 active; AID 827;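 active means viability at or below a set limit, 4 SD under the median of all tested compounds, cut at about 3.7% in these data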;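 further: PTEN knockout HCT116 line with beta catenin targeted HCT116 as companion control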
Dynein cargo inh = blocks dynein driven cargo transport along microtubules | 3617.4 mouse cells, GR-EGFP nuclear translocation imaging; test concentration mostly 20 µM; stimulated with dexamethasone, 1 µM; hits give low values | z-score, hits read low | 0.47% of 220,000 active | AID 1381;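 active means plate z-score of nuclear minus cytoplasmic receptor signal below a set negative limit, without overly bright fluorescence or cell loss, cut at about -3.5 in these data, passing the limit was not always enough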;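 further: z-score of nuclear minus cytoplasmic ring GR-EGFP intensity difference per well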
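Buffer or medium – tet-free medium with charcoal-stripped serum · Signal – automated 10x imaging of fixed Hoechst-stained cells · Also added – dexamethasone agonist, 1.0 µM final, for 30 min · Incubation – induction 48 h, compound 1 h, agonist 30 min · Read-out – GR-EGFP nuclear translocation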
sdo1 rescue conf = SDO1-depleted yeast growth rescue confirmation. shares compounds with sdo1 growth. OD recovery (test concentration not listed). AID 949. S. cerevisiae JHY4D (SDO1-depleted) growth rescue, OD600, 30 h; hits give high values; efflux-deficient strain, SNQ2 and PDR5 mutated. 44% of 440 active;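 active means yeast growth recovered at 30 hours, either rising with dose fitted slope above 0.001 or with average optical density gain above 0.07, some results past the limit were not filed as active; inactive means growth falling with dose or no effect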;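 further: gain in OD600 from 0 h to 30 h averaged across all seven doses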
Dynein confirm = dynein cargo transport inhibition, confirmation. shares compounds with Dynein cargo inh. 3617.4 GR-EGFP nuclear translocation imaging, dexamethasone-induced. calls only at 20 µM. 69% of 1,000 active;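 active means inhibition of receptor movement into the nucleus at or above a set limit in both runs, with normal cell brightness and cell count; inconclusive means limit reached in only one run, brightness and count normal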;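 further: dexamethasone at 1 µM final in well for 30 min; nuclear minus cytoplasmic GR-EGFP mean intensity difference in channel 2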
* = called active by the depositor; [ ] = remark or other dose. This is a sample that favours compounds with a hit; in the whole collection about 2.2% have one here.

How did COc1ccc(Oc2cc(NC(=O)c3nn(C)cc3[N+](=O)[O-])cc([N+](=O)[O-])c2)cc1 do in these assays?
sdo1 growth: -0.73; Autophagy HCS: active; bCat KO growth: 1.6*; PTEN del growth: 1.4*; Dynein cargo inh: -4*; Dynein confirm: active

Results for Nc1ccccc1N=Cc1c(O)n(CCC2=CCCCC2)c(=O)[nH]c1=O ?
sdo1 growth: 7.4*; Autophagy HCS: inactive; bCat KO growth: 82; PTEN del growth: 83; Dynein cargo inh: -0.048; sdo1 rescue conf: 0.059

How did Cc1nn(Cc2ccccc2)c(Cl)c1C(=O)Nc1ccc(OC(F)(F)F)cc1 do in these assays?
sdo1 growth: -0.23; Autophagy HCS: inactive; bCat KO growth: 92; PTEN del growth: 87; Dynein cargo inh: 2.2

How did O=C1NC(=O)N(Cc2ccccc2)C(=O)/C1=C\C=C\c1ccco1 do in these assays?
Autophagy HCS: inactive; Dynein cargo inh: -4.4*; Dynein confirm: active

Results for COc1ncccc1C(=O)NCC(CC(=O)O)c1ccccc1 (stereo not drawn) ?
sdo1 growth: 0.66; Autophagy HCS: inactive; bCat KO growth: 101; PTEN del growth: 112; Dynein cargo inh: -0.4

Results for C[N+]1=C(/C=C/Nc2ccccc2)C(C)(C)c2ccccc21 ?
sdo1 growth: 6.2*; Autophagy HCS: inactive; bCat KO growth: 52; PTEN del growth: 54; Dynein cargo inh: -0.76; sdo1 rescue conf: 0.14*

What do the screens show for `CCN(CC)c1ccc(/C=N/c2sc3c(c2C#N)C2CCN3CC2)c(O)c1`?
sdo1 growth: -1.1; Autophagy HCS: inconclusive; bCat KO growth: 44; PTEN del growth: 44; Dynein cargo inh: -3.7; Dynein confirm: active

Results for CN1CCC(N(C)c2ncnc3ccc(Br)cc23)CC1 ?
sdo1 growth: 0.1; Autophagy HCS: inactive; bCat KO growth: 84; PTEN del growth: 94; Dynein cargo inh: 0.29

What do the screens show for `Cn1cccc1/C=C1\C(=O)NC(=O)N(Cc2ccco2)C1=O`?
Autophagy HCS: inactive; Dynein cargo inh: -0.23

What do the screens show for `CC(C)c1cccc(C(C)C)c1OCCn1ccnc1`?
sdo1 growth: 0.47; Autophagy HCS: inactive; bCat KO growth: 99; PTEN del growth: 87; Dynein cargo inh: -0.037

How did Clc1ccccc1CNC1CN2CCC1CC2 (stereo not drawn) do in these assays?
sdo1 growth: 0.81; Autophagy HCS: inactive; bCat KO growth: 98; PTEN del growth: 97; Dynein cargo inh: 0.54

How did CC(=O)C1(c2ccccc2)CCNCC1 do in these assays?
sdo1 growth: 0.89; Autophagy HCS: inactive; bCat KO growth: 96; PTEN del growth: 104; Dynein cargo inh: -0.74

What do the screens show for `CCN(CC)c1ccc(N=Cc2c(O)n(-c3cc(OC)ccc3OC)c(=O)[nH]c2=O)cc1`?
sdo1 growth: 1.1[10.8 µM]; Autophagy HCS: inactive; bCat KO growth: 3.0*; PTEN del growth: 24; Dynein cargo inh: 0.53

Results for COc1ccc(OC)c(N2C(=O)NC(=O)/C(=C/c3ccc([N+](=O)[O-])s3)C2=O)c1 ?
Autophagy HCS: inactive; Dynein cargo inh: -5.3*; Dynein confirm: active

Results for CN1/C(=C\C=Nc2ccccc2)C(C)(C)c2ccccc21 ?
sdo1 growth: 0.22; Autophagy HCS: inactive; bCat KO growth: 69; PTEN del growth: 56; Dynein cargo inh: -0.79

Results for Cc1nn(CC(C)C)c(Cl)c1C(=O)O ?
Autophagy HCS: inactive; Dynein cargo inh: 1.8

What do the screens show for `Cc1cc([N+](=O)[O-])c2ccccc2[n+]1[O-]`?
Dynein cargo inh: -4.5*; Dynein confirm: active

What do the screens show for `CC1(C)C[C@H]2C=C(C=O)[C@]3(C=O)C[C@]3(C)[C@H]2C1`?
sdo1 growth: -2.6; Autophagy HCS: inactive; bCat KO growth: 2.0*; PTEN del growth: 1.8*; Dynein cargo inh: -5.1; Dynein confirm: active

What do the screens show for `O=C1N(c2cccc(Cl)c2)C(c2cccnc2)N2CCCN12` (stereo not drawn)?
Autophagy HCS: inactive; Dynein cargo inh: -0.015

What do the screens show for `CC1CN=C(NCc2ccccc2)S1` (stereo not drawn)?
sdo1 growth: -0.05; Autophagy HCS: inactive; bCat KO growth: 99; PTEN del growth: 90; Dynein cargo inh: -0.53

Results for COc1ccc(CC2(CCc3ccncc3)C(=O)NC(=O)NC2=O)cc1 ?
Autophagy HCS: inactive; Dynein cargo inh: 1.4

How did Cc1ccc(N2C(=O)NC(=O)/C(=C\C=C\c3ccco3)C2=O)cc1C do in these assays?
sdo1 growth: -0.2; Autophagy HCS: inactive; bCat KO growth: 16; PTEN del growth: 8; Dynein cargo inh: -5.6*; Dynein confirm: active

Results for C=CCN1C(=O)/C(=C/c2cc(C)n(-c3cccnc3)c2C)C(=O)NC1=S ?
sdo1 growth: 0.22; Autophagy HCS: inactive; bCat KO growth: 37; PTEN del growth: 22; Dynein cargo inh: -6.5*; Dynein confirm: inactive

How did CN1CCN(c2ccc([N+](=O)[O-])c3no[n+]([O-])c23)CC1 do in these assays?
Dynein cargo inh: -4.7*; Dynein confirm: inactive

How did CCn1c(O)c(C=Nc2cc(Cl)ccc2Cl)c(=O)n(CC)c1=O do in these assays?
sdo1 growth: 0.46; Autophagy HCS: inactive; bCat KO growth: 91; PTEN del growth: 91; Dynein cargo inh: 0.44

Results for O=S(=O)(c1ccc(Cl)cc1)N1CN2CCN(C2)C1 ?
sdo1 growth: 0.48; Autophagy HCS: inactive; bCat KO growth: 98; PTEN del growth: 99; Dynein cargo inh: -0.11

How did CCN(CC)c1ccc(C=C2C(=O)NC(=S)NC2=O)cc1 do in these assays?
Dynein cargo inh: -5.1*; Dynein confirm: inconclusive

How did C=C1C(=O)O[C@H]2C[C@@H](C)[C@@H]3C=CC(=O)[C@@]3(C)C[C@H]12 do in these assays?
Dynein cargo inh: -3.8*; Dynein confirm: active

What do the screens show for `CNc1cc(Cl)c2nonc2c1[N+](=O)[O-]`?
Autophagy HCS: inactive; Dynein cargo inh: -7*; Dynein confirm: inconclusive

Results for COc1ccccc1N=Cc1c(O)n(C)c(=O)n(C)c1=O ?
sdo1 growth: 3.2*; Autophagy HCS: inactive; bCat KO growth: 92; PTEN del growth: 95; Dynein cargo inh: -0.51; sdo1 rescue conf: 0.083*

How did COc1cccc(C2CC3C(=O)C=CC2N3Cc2ccccc2)c1 (stereo not drawn) do in these assays?
sdo1 growth: -0.91; Autophagy HCS: inactive; bCat KO growth: 31; PTEN del growth: 25; Dynein cargo inh: -3.8*; Dynein confirm: active

What do the screens show for `Cc1cc([N+](=O)[O-])c(Cl)cc1NC(=O)C(C)C`?
sdo1 growth: 0.84; Autophagy HCS: inactive; bCat KO growth: 84; PTEN del growth: 95; Dynein cargo inh: 0.99

Results for O=C1NC(=O)N(Cc2ccco2)C(=O)/C1=C/C=C/c1ccco1 ?
Dynein cargo inh: -3.8*; Dynein confirm: inconclusive

Bioassay records: PubChem, several laboratories
